Values after ≈ are worked out from the molar mass of the structure shown.
Legend:
[1] = test system: Mycobacterium tuberculosis; experiment: Antimycobacterial activity against Mycobacterium tuberculosis H37Rv assessed as reduction in bacterial cell growth by resazurin reduction method; format: functional
[2] = Inhibition of DprE1 in Mycobacterium tuberculosis
[3] = test system: Mycobacterium tuberculosis; experiment: Bactericidal activity against Mycobacterium tuberculosis; format: functional
[4] = test system: Mycobacterium tuberculosis; experiment: Bactericidal activity against Mycobacterium tuberculosis infected in mouse assessed as reduction in colony forming unit at 1 to 2 times of antimycobacterial MIC incubated for 10 days; format: functional
[5] = test system: Mycobacterium tuberculosis; experiment: Bactericidal activity against Mycobacterium tuberculosis infected in human THP1 cells assessed as reduction in colony forming unit at antimycobacterial MIC incubated for 7 days; format: functional
[6] = test system: Mycolicibacterium smegmatis; experiment: Antimycobacterial activity against Mycobacterium smegmatis mc2 155 assessed as reduction in bacterial cell growth by resazurin reduction method; format: functional
[7] = Tmax in mouse at MIC in presence of CYP pan inhibitor 1-aminobenzotriazole; format: ADME; settings: in vivo
[8] = Lipophilicity, logD of compound; format: physicochemical; settings: octanol/water
[9] = Aqueous solubility of DMSO-dried solid compounds; format: physicochemical; settings: buffer
[10] = Protein binding in human plasma assessed as free fraction; format: ADME, cell-free
[11] = Permeability across apical to basolateral side in human Caco2 cells; format: ADME, cell-based; settings: Caco-2, read-out: permeability
[12] = Permeability across basolateral to apical side in human Caco2 cells; format: ADME, cell-based; settings: Caco-2, read-out: permeability
[13] = target: Cytochrome P450 1A2 (Homo sapiens, UniProt P05177); experiment: Inhibition of CYP1A2 (unknown origin); format: ADME
[14] = target: Cytochrome P450 2C9 (Homo sapiens, UniProt P11712); experiment: Inhibition of CYP2C9 (unknown origin); format: ADME
[15] = target: Cytochrome P450 2C19 (Homo sapiens, UniProt P33261); experiment: Inhibition of CYP2C19 (unknown origin); format: ADME
[16] = target: Cytochrome P450 2D6 (Homo sapiens, UniProt P10635); experiment: Inhibition of CYP2D6 (unknown origin); format: ADME
[17] = target: Cytochrome P450 3A4 (Homo sapiens, UniProt P08684); experiment: Inhibition of CYP3A4 (unknown origin); format: ADME
[18] = target: Voltage-gated inwardly rectifying potassium channel KCNH2 (Homo sapiens, UniProt Q12809); experiment: Inhibition of human ERG
[19] = Clearance in rat; format: ADME; settings: in vivo
[20] = Oral bioavailability in rat; format: ADME, organism-based; settings: in vivo
[21] = Cmax in BALB/c mouse infected with Mycobacterium tuberculosis H37Rv at 10 mg/kg, po administered for 4 weeks starting from day 28 post infection; format: ADME, organism-based; design: dose 10 mg/kg, route oral; settings: in vivo
Summary of the method: (§1)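 Male BALB/c mice with chronic TB, aerosol-infected, given 10 or 30 mg/kg orally in multiple doses over a 4-week course that began 28 days post-infection. Plasma concentration–time profiles were taken from infected animals. PK parameters are reported as mean ± SD, n = 3.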

[22] = Tmax in BALB/c mouse infected with Mycobacterium tuberculosis H37Rv at 10 mg/kg, po administered for 4 weeks starting from day 28 post infection; format: ADME, organism-based; settings: in vivo; summary of the method: as §1
[23] = AUC (0 to infinity) in BALB/c mouse infected with Mycobacterium tuberculosis H37Rv at 10 mg/kg, po administered for 4 weeks starting from day 28 post infection; format: ADME, organism-based; design: dose 10 mg/kg, time infinity, route oral; settings: in vivo; summary of the method: as §1
[24] = Half life in BALB/c mouse infected with Mycobacterium tuberculosis H37Rv at 10 mg/kg, po administered for 4 weeks starting from day 28 post infection; format: ADME, organism-based; settings: in vivo; summary of the method: as §1
[25] = Cmax in BALB/c mouse infected with Mycobacterium tuberculosis H37Rv at 30 mg/kg, po administered for 4 weeks starting from day 28 post infection; format: ADME, organism-based; design: dose 30 mg/kg, route oral; settings: in vivo; summary of the method: as §1
[26] = Tmax in BALB/c mouse infected with Mycobacterium tuberculosis H37Rv at 30 mg/kg, po administered for 4 weeks starting from day 28 post infection; format: ADME, organism-based; settings: in vivo; summary of the method: as §1
[27] = AUC (0 to infinity) in BALB/c mouse infected with Mycobacterium tuberculosis H37Rv at 30 mg/kg, po administered for 4 weeks starting from day 28 post infection; format: ADME, organism-based; design: dose 30 mg/kg, route oral, time infinity; settings: in vivo; summary of the method: as §1
[28] = Half life in BALB/c mouse infected with Mycobacterium tuberculosis H37Rv at 30 mg/kg, po administered for 4 weeks starting from day 28 post infection; format: ADME, organism-based; settings: in vivo; summary of the method: as §1
[29] = test system: Mycobacterium tuberculosis; experiment: Antimycobacterial activity against Mycobacterium tuberculosis H37Rv infected in BALB/c mouse assessed as reduction in bacterial burden in mouse lung at 30 mg/kg, po administered for 4 weeks starting from day 28 post infection; format: functional
Summary of the method: (§2)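 Chronic TB model in BALB/c mice infected by the aerosol route. Oral treatment began 28 days post-infection and ran 4 weeks. Bacterial burden was read as log10 CFU in lungs and spleen.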

[30] = test system: Mycobacterium tuberculosis; experiment: Antimycobacterial activity against Mycobacterium tuberculosis H37Rv infected in BALB/c mouse assessed as reduction in bacterial burden in mouse spleen at 30 mg/kg, po administered for 4 weeks starting from day 28 post infection; format: functional; summary of the method: as §2
[31] = Toxicity in BALB/c mouse infected with Mycobacterium tuberculosis H37Rv assessed as body weight loss at 10 to 30 mg/kg, po administered for 4 weeks starting from day 28 infection; format: organism-based; settings: in vivo, 672 h
Summary of the method: (§3)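 Infected BALB/c mice received repeated oral dosing for 4 weeks in the chronic efficacy study. Adverse events were assessed as body weight loss, organ weight loss and gross pathology.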

[32] = Toxicity in BALB/c mouse infected with Mycobacterium tuberculosis H37Rv assessed as organ weight loss at 10 to 30 mg/kg, po administered for 4 weeks starting from day 28 infection; format: organism-based; settings: in vivo, 672 h; summary of the method: as §3
[33] = Toxicity in BALB/c mouse infected with Mycobacterium tuberculosis H37Rv assessed as gross pathology at 10 to 30 mg/kg, po administered for 4 weeks starting from day 28 infection; format: organism-based; settings: in vivo, 672 h; summary of the method: as §3
[34] = test system: Bacillus subtilis; experiment: Antibacterial activity against Bacillus subtilis; format: functional
[35] = test system: Corynebacterium glutamicum; experiment: Antibacterial activity against Corynebacterium glutamicum; format: functional
[36] = test system: Corynebacterium pseudodiphtheriticum; experiment: Antibacterial activity against Corynebacterium pseudodiphtheria; format: functional
[37] = test system: Corynebacterium pseudotuberculosis; experiment: Antibacterial activity against Corynebacterium pseudotuberculosis; format: functional
[38] = test system: Enterococcus faecalis; experiment: Antibacterial activity against Enterococcus faecalis; format: functional
[39] = test system: Escherichia coli; experiment: Antibacterial activity against Escherichia coli; format: functional
[40] = test system: Listeria monocytogenes; experiment: Antibacterial activity against Listeria monocytogenes; format: functional
[41] = test system: Nocardia farcinica; experiment: Antibacterial activity against Nocardia farcinica; format: functional
[42] = test system: Proteus vulgaris; experiment: Antibacterial activity against Proteus vulgaris; format: functional
[43] = test system: Pseudomonas aeruginosa; experiment: Antibacterial activity against Pseudomonas aeruginosa; format: functional
[44] = test system: Pseudomonas putida; experiment: Antibacterial activity against Pseudomonas putida; format: functional
[45] = test system: Rhodococcus; experiment: Antibacterial activity against Rhodococcus sps; format: functional
[46] = test system: Prescottella equi; experiment: Antibacterial activity against Rhodococcus equi; format: functional; settings: Rhodococcus (subgen. Prescottella) equi
[47] = test system: Staphylococcus aureus; experiment: Antibacterial activity against Staphylococcus aureus; format: functional
[48] = Mycobacterium tuberculosis, H37Rv, read-out: MIC

Sequence of Cytochrome P450 2D6 (P10635 whole entry): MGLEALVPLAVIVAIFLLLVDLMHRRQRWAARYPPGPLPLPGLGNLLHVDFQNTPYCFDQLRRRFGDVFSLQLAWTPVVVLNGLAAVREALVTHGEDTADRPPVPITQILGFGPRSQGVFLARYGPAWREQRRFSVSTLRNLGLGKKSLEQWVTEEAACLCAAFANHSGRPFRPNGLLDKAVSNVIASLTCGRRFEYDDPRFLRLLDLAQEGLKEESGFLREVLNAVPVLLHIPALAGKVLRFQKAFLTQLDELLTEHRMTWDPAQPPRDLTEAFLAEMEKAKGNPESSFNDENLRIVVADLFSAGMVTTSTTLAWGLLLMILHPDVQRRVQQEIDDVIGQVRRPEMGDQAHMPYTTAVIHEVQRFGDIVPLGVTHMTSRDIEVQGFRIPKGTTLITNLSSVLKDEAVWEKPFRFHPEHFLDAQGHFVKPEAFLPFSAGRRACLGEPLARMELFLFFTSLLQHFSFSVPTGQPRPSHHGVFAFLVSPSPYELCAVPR
Sequence of Voltage-gated inwardly rectifying potassium channel KCNH2 (Q12809 whole entry): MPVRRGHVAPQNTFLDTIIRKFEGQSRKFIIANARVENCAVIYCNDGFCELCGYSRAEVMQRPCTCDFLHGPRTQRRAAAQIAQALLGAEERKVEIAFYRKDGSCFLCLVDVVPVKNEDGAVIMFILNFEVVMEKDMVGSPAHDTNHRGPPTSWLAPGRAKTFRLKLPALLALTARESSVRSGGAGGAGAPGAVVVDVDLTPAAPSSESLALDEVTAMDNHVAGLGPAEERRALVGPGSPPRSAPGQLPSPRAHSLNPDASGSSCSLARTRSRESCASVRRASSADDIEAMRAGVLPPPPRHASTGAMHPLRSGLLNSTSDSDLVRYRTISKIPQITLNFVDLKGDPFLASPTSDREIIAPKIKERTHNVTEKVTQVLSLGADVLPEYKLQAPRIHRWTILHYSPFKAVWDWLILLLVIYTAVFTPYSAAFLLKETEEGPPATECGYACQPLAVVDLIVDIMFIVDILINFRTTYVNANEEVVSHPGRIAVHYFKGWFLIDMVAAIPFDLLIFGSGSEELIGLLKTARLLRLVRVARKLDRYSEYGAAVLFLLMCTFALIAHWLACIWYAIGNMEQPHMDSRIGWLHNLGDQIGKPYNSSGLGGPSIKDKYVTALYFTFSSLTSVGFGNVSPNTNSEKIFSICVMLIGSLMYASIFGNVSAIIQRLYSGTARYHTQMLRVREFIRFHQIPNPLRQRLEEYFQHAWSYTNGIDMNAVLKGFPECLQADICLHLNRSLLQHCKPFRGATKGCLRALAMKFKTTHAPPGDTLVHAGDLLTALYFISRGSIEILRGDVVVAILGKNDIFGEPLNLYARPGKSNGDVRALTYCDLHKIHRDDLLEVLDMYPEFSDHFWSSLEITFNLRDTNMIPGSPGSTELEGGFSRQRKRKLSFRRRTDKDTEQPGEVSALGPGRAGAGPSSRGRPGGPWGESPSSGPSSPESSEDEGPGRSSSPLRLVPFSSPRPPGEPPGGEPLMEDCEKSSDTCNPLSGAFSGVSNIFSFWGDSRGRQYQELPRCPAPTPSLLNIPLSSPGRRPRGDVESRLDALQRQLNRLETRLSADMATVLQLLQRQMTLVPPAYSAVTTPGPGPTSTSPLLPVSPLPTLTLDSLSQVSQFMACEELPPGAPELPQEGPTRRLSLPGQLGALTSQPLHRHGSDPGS
Sequence of Cytochrome P450 1A2 (P05177 whole entry): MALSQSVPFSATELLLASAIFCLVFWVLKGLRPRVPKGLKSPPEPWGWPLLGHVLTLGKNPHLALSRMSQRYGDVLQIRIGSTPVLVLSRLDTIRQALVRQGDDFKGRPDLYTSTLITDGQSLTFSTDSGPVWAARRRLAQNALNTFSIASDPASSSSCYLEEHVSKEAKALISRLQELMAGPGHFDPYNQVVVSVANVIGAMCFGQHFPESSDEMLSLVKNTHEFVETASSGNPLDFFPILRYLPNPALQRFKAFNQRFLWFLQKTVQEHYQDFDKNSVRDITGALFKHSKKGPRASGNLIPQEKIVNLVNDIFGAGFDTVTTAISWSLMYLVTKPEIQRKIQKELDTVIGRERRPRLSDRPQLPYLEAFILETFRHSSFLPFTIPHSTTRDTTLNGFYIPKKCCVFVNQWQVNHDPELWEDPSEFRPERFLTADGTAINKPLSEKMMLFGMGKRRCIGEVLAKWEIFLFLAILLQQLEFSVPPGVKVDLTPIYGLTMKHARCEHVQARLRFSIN
Sequence of Cytochrome P450 2C19 (P33261 whole entry): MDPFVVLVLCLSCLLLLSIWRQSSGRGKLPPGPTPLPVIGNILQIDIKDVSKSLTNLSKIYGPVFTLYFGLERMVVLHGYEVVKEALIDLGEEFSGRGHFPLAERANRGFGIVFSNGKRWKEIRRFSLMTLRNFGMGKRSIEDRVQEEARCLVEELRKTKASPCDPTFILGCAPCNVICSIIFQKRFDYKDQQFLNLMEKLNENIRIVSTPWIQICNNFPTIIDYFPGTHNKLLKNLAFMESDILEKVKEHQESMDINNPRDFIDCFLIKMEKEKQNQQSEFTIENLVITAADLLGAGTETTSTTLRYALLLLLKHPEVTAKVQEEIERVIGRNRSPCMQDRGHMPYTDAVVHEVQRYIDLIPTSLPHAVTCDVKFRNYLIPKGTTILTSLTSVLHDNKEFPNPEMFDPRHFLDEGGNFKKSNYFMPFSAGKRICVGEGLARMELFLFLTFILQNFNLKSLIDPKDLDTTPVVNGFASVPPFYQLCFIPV
Sequence of Cytochrome P450 3A4 (P08684 whole entry): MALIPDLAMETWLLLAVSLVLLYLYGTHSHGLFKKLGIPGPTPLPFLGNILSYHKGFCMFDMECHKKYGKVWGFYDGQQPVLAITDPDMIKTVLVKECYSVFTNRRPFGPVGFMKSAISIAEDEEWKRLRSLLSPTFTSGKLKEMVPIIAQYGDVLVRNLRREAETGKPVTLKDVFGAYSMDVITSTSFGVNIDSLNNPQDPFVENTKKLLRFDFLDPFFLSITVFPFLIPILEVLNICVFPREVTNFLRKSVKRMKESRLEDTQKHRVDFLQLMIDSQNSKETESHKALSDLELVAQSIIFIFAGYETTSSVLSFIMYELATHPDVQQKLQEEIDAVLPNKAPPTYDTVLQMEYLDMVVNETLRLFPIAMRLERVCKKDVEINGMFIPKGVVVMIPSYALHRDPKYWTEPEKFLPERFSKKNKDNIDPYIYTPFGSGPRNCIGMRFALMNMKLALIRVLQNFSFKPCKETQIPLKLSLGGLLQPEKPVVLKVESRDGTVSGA
Sequence of Cytochrome P450 2C9 (P11712 whole entry): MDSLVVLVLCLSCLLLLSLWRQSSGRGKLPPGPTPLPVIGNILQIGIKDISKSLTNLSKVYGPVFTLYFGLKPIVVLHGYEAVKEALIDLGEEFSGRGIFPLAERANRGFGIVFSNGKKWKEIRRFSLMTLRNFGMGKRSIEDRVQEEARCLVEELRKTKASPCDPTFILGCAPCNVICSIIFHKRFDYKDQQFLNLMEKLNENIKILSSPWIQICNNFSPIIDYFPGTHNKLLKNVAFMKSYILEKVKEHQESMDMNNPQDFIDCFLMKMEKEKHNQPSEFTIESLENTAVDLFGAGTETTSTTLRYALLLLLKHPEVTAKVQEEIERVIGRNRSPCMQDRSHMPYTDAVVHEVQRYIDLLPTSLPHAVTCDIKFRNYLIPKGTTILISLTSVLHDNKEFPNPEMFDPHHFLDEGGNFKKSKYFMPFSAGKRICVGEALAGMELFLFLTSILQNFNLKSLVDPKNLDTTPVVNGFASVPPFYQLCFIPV

For `Cc1cc(C(=O)NCCF)c2ncn(Cc3ncnc(OC(F)F)c3C)c2c1`, the MIC [1, 48] was less than 0.39 µM and the IC50 [2] was 16 nM.

`COc1cc(C(=O)NCCF)c2ncn(Cc3ncnc(OC)c3C)c2c1` gave an MIC [1, 48] of less than 0.39 µM and an IC50 [2] of 5 nM.

With `Cc1cc(C(=O)NCC(F)F)c2ncn(Cc3ncnc(N(C)C)c3C)c2c1` the MIC [1, 48] was less than 0.39 µM and the IC50 [2] was 4 nM.

With `COc1cc(C(=O)NCC(F)F)c2ncn(Cc3ncnc(N(C)C)c3C)c2c1` the MIC [1, 48] was less than 0.39 µM and the IC50 [2] was 9 nM.

Molecule `COc1ncnc(Cn2cnc3c(C(=O)NCCF)cccc32)c1C` has an MIC [1, 48] of 1.56 to 3.12 µM (≈ 0.536 to 1.07 µg/mL), an IC50 [2] of 34 nM and an MBC [3] of 1.56 µM (≈ 0.536 µg/mL). It also gave an Activity [4] greater than 3 log10CFU, an Activity [5] of 1 log10CFU and an MIC [6] of 0.78 to 1.56 µM (≈ 0.268 to 0.536 µg/mL). It also gave a Tmax [7] of 6 to 10 h, a logD [8] of 1.9 and a solubility [9] of 152 µM (≈ 52.2 µg/mL). The fraction unbound [10] was 0.32, the Papp A→B [11] was 37 ×10⁻⁶ cm/s and the Papp B→A [12] was 14 ×10⁻⁶ cm/s. The IC50 [13] was greater than 50000 nM, the IC50 [14] was greater than 50000 nM and the IC50 [15] was greater than 50000 nM. It also gave an IC50 [16] greater than 50000 nM, an IC50 [17] greater than 50000 nM and an IC50 [18] greater than 33000 nM. For the same molecule, the clearance [19] was 48 mL/min/kg, the bioavailability [20] was 114% and the Cmax [21] was 5.1 µM. For the same molecule, the Tmax [22] was 2 h, the AUC(0-inf) [23] was 13.5 µM·h and the half-life [24] was 4.5 h. The Cmax [25] was 18.3 µM, the Tmax [26] was 3 h and the AUC(0-inf) [27] was 78.6 µM·h. For the same molecule, the half-life [28] was 5.9 h, the Activity [29] was 1.5 log10CFU and the Activity [30] was 1 log10CFU. For the same molecule, the Activity [31] was “Non-Toxic”, the Activity [32] was “Non-Toxic” and the Activity [33] was “Non-Toxic”. For the same molecule, the MIC [34] was greater than 200 µM, the MIC [35] was greater than 200 µM and the MIC [36] was greater than 200 µM. It also gave an MIC [37] greater than 200 µM, an MIC [38] greater than 200 µM and an MIC [39] greater than 200 µM. The MIC [40] was greater than 200 µM, the MIC [41] was greater than 200 µM and the MIC [42] was greater than 200 µM. For the same molecule, the MIC [43] was greater than 200 µM, the MIC [44] was greater than 200 µM and the MIC [45] was greater than 200 µM. The MIC [46] was greater than 200 µM and the MIC [47] was greater than 200 µM.

Molecule `COc1cc(C(=O)NCCF)c2ncn(Cc3ncnc(N(C)C)c3C)c2c1` has an MIC [1, 48] of less than 0.39 µM, an IC50 [2] of 16 nM and a logD [8] of 2 to 2.1. It also gave a solubility [9] greater than 1000 µM, a fraction unbound [10] of 0.31 and a Papp A→B [11] of 26 ×10⁻⁶ cm/s. It also gave a Papp B→A [12] of 22 ×10⁻⁶ cm/s, an IC50 [13] greater than 50000 nM and an IC50 [14] greater than 50000 nM. The IC50 [15] was greater than 50000 nM, the IC50 [16] was greater than 50000 nM and the IC50 [17] was greater than 50000 nM. For the same molecule, the IC50 [18] was greater than 33000 nM.

`Cc1cc(C(=O)NCCF)c2ncn(Cc3ncnc(N(C)C)c3C)c2c1` gave an MIC [1, 48] of less than 0.39 µM and an IC50 [2] of 9 nM.

`COc1ncnc(Cn2cnc3c(C(=O)NCCF)cc(C)cc32)c1C` showed an MIC [1, 48] of 0.78 µM (≈ 0.279 µg/mL) and an IC50 [2] of 8 nM.

Work on `COc1cc(C(=O)NCC(F)F)c2ncn(Cc3ncnc(OC(F)F)c3C)c2c1` yielded an MIC [1, 48] of less than 0.39 µM and an IC50 [2] of 5 nM.

Work on `C[C@H]1COC2(CCN(c3nc(=O)c4cc(C(F)(F)F)cc([N+](=O)[O-])c4s3)CC2)O1` [BTZ-043] yielded an MIC [1, 48] of 0.003 to 0.006 µM (≈ 0.00129 to 0.00259 µg/mL).

Molecule `NNC(=O)c1ccncc1` [ISONIAZID] has an MIC [1, 48] of 0.44 µM (≈ 0.0603 µg/mL).

`CO[C@H]1/C=C/O[C@@]2(C)Oc3c(C)c(O)c4c(O)c(c(/C=N/N5CCN(C)CC5)c(O)c4c3C2=O)NC(=O)/C(C)=C\C=C\[C@H](C)[C@H](O)[C@@H](C)[C@@H](O)[C@@H](C)[C@H](OC(C)=O)[C@@H]1C` [RIFAMPIN] showed an MIC [1, 48] of 0.01 µM (≈ 0.00823 µg/mL).

In the case of `COc1ncnc(Cn2cc(C(=O)NCCO)c3ncc(C)cc32)c1C` [TBA-7371], the MIC [1] is reported as 0.78 µM (≈ 0.277 µg/mL), the MBC [3] is reported as 1.56 µM (≈ 0.554 µg/mL) and the clearance [19] is reported as 27 mL/min/kg.
